Converted amounts (≈) assume the structure as drawn.
How the values were obtained:
[1] = target: T1, Peroxisome proliferator-activated receptor gamma (Homo sapiens, UniProt P37231); assay: in vitro agonist activity against peroxisome proliferator activated receptor-gamma (PPAR-gamma), using alkaline phosphatase activity transactivator assay; format: functional
T1 sequence (P37231 whole entry): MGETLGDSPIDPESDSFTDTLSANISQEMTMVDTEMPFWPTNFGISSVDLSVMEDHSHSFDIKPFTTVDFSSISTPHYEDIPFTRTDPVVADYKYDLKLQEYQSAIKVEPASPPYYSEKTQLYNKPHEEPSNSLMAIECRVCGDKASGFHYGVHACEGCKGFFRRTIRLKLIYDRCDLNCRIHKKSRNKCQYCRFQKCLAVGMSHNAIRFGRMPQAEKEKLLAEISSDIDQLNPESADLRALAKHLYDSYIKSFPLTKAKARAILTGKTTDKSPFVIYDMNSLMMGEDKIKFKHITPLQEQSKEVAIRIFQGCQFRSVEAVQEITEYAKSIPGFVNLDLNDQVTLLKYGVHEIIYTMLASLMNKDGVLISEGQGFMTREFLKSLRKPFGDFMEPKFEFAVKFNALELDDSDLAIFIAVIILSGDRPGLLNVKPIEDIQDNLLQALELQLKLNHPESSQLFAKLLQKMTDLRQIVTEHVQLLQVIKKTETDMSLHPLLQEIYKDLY

[2] = target: T1, Peroxisome proliferator-activated receptor gamma; assay: Binding affinity against peroxisome proliferator activated receptor gamma (PPAR-gamma)
[3] = Solubility in simulated gastric fluid.; format: physicochemical; details: read-out: S
Procedure, shortened: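 Solubility in simulated gastric fluid, pH 1.2, in temperature-controlled shaking water baths. Samples were drawn, passed through a 0.22-µm filter, diluted in water/acetonitrile (60:40), and quantified by HPLC on a phenyl reverse-phase column.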

[4] = Solubility in phosphate buffer at pH 7.4.; format: physicochemical
Procedure, shortened: (§1)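 Solubility in 0.06 M phosphate buffer, pH 7.4, in temperature-controlled shaking water baths. Samples were drawn, passed through a 0.22-µm filter, diluted in water/acetonitrile (60:40), and quantified by HPLC on a phenyl reverse-phase column. Reported in mg/mL.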

Rattus norvegicus [5] = assay: Compound was tested in vivo for Antihyperglycemic activity in diabetic rats, activity is expressed as percent reduction of plasma glucose; format: functional
Procedure, shortened: (§2)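 Nine-week-old male Zucker diabetic fatty rats, n = 8/group, baseline-matched for plasma glucose. The highest test dose was given twice daily by oral gavage for 17 days. Tail-vein blood was drawn on days 0, 3, 7 and 17 for plasma glucose, insulin, triglycerides and NEFAs. The value is mean ± SEM percent reduction versus vehicle controls on day 17.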

Rattus norvegicus [6] = organism: Rattus norvegicus; assay: Compound was tested for Antihyperlipidemic activity, activity is expressed as percent reduction of Triglycerides; format: functional; procedure, shortened: as §2
Rattus norvegicus [7] = organism: Rattus norvegicus; assay: Compound was tested for Antihyperlipidemic activity, activity is expressed as percent reduction of NEFAs; format: functional; procedure, shortened: as §2
Rattus norvegicus [8] = assay: Compound was tested in vivo for Antihyperglycemic activity in diabetic rats, activity is expressed as percent reduction of HbA-1c; format: functional
Procedure, shortened: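 Male ZDF rats, nine weeks old, 8 per group, were matched at baseline on plasma glucose. They were dosed orally by gavage twice daily for 17 days at the maximum test dose. Glycosylated hemoglobin was measured on day 17. Data are mean ± SEM percent reduction relative to the vehicle control group.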

[9] = Solubility in pH 7.4 Phosphate buffer; format: physicochemical; procedure, shortened: as §1
[10] = target: T1, Peroxisome proliferator-activated receptor gamma; assay: The compound was tested functionally in vitro for inducing 50% of the maximum alkaline phosphatase activity (Transactivation) against Peroxisome proliferator activated receptor gamma; format: functional
[11] = target: T1, Peroxisome proliferator-activated receptor gamma; assay: The compound was tested in vitro for inhibiting the 50% binding of Peroxisome proliferator activated receptor gamma
Procedure, shortened: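 Radioligand competition binding to the human PPARγ ligand-binding domain. IC50 is the concentration inhibiting 50% of specific radioligand binding. Apparent Ki = IC50/(1 + [L]/Kd), where [L] is the radioligand concentration and Kd its dissociation constant. Reported as pKi (−log Ki).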

EC50 [1]	Ki [2]	Compound	also measured
39.8 nM	2.69 nM	CN(CCOc1ccc(CC(Nc2ccccc2C(=O)c2ccccc2C(F)(F)F)C(=O)O)cc1)c1nc2ccccc2o1 (configuration not stated)	–
63.1 nM	2.34 nM	CN(CCOc1ccc(CC(Nc2ccccc2C(=O)c2ccsc2)C(=O)O)cc1)c1nc2ccccc2o1 (configuration not stated)	–
0.912 nM	–	Cc1oc(-c2ccccc2)nc1CCOc1ccc(CC(Nc2ccccc2C(=O)c2ccncc2)C(=O)O)cc1 (configuration not stated)	solubility [3]: 87 µg/mL (≈ 159 µM); solubility [4]: 1150 µg/mL (≈ 2100 µM)
–	–	Cc1c(C)c2c(c(C)c1O)CCC(C)(COc1ccc(CC3SC(=O)NC3=O)cc1)O2 (configuration not stated) [TROGLITAZONE]	Reduction (Rattus norvegicus [5]): 59%; Reduction (Rattus norvegicus [6]): 85%; Reduction (Rattus norvegicus [7]): 81%; Reduction (Rattus norvegicus [8]): 35%
–	–	Cc1oc(-c2ccccc2)nc1CCOc1ccc(C[C@H](Nc2ccccc2C(=O)c2ccccc2)C(=O)O)cc1 [FARGLITAZAR]	solubility [9]: < 1 µg/mL; solubility [3]: < 1 µg/mL
417 nM	–	Cc1oc(-c2ccccc2)nc1CCOc1ccc(CC(Nc2ccccc2C(=O)c2cccc(CN(C)C)c2)C(=O)O)cc1 (configuration not stated)	solubility [3]: 9 µg/mL (≈ 14.9 µM); solubility [4]: 9 µg/mL (≈ 14.9 µM)
8.91 nM	3.24 nM	Cc1oc(-c2ccccc2)nc1CCOc1ccc(CC(Nc2ccccc2C(=O)c2cccc(N)c2)C(=O)O)cc1 (configuration not stated)	solubility [3]: 3 µg/mL (≈ 5.34 µM); solubility [4]: 525 µg/mL (≈ 935 µM)
0.282 nM	–	Cc1oc(-c2ccccc2)nc1CCOc1ccc(C[C@H](Nc2ccccc2C(=O)C2CCCCC2)C(=O)O)cc1	–
407 nM	15.5 nM	Cc1oc(-c2ccccc2)nc1CCOc1ccc(CC(Nc2ccccc2C(=O)c2ccc(CN(C)C)cc2)C(=O)O)cc1 (configuration not stated)	–
45.7 nM	2.75 nM	CN(CCOc1ccc(CC(Nc2ccccc2C(=O)c2cccs2)C(=O)O)cc1)c1nc2ccccc2o1 (configuration not stated)	–
38 nM	–	COc1ccccc1C(=O)c1ccccc1NC(Cc1ccc(OCCN(C)c2nc3ccccc3o2)cc1)C(=O)O (configuration not stated)	–
9330 nM	155 nM	CN(CCOc1ccc(CC(Nc2ccncc2C(=O)c2ccccc2)C(=O)O)cc1)c1nc2ccccc2o1 (configuration not stated)	–
–	1.48 nM	CN(CCOc1ccc(CC(Nc2ccccc2C(=O)c2ccccc2)C(=O)O)cc1)c1nc2ccccc2o1 (configuration not stated)	–
229 nM	13.5 nM	Cc1ccc(NC(Cc2ccc(OCCN(C)c3nc4ccccc4o3)cc2)C(=O)O)c(C(=O)c2ccccc2)c1 (configuration not stated)	–
0.575 nM	0.977 nM	Cc1oc(-c2ccccc2)nc1CCOc1ccc(CC(Nc2ccccc2C(=O)OC(C)C)C(=O)O)cc1 (configuration not stated)	–
759 nM	66.1 nM	CN(CCOc1ccc(CC(Nc2ccccc2C(=O)c2ccc(OCc3ccccc3)cc2)C(=O)O)cc1)c1nc2ccccc2o1 (configuration not stated)	–
–	–	CN(CCOc1ccc(CC(Nc2ccccc2C(=O)c2cccc3ccccc23)C(=O)O)cc1)c1nc2ccccc2o1 (configuration not stated)	EC50 [10]: 85.1 nM; Ki [11]: 3.24 nM
11.7 nM	2.63 nM	CN(CCOc1ccc(CC(Nc2ccccc2C(=O)c2cccc(C(F)(F)F)c2)C(=O)O)cc1)c1nc2ccccc2o1 (configuration not stated)	–
32.4 nM	15.5 nM	CNC(=O)c1ccccc1NC(Cc1ccc(OCCc2nc(-c3ccccc3)oc2C)cc1)C(=O)O (configuration not stated)	–
1.48 nM	0.933 nM	Cc1oc(-c2ccccc2)nc1CCOc1ccc(CC(Nc2ccccc2C(=O)c2cccnc2)C(=O)O)cc1 (configuration not stated)	solubility [3]: 18 µg/mL (≈ 32.9 µM); solubility [4]: 55 µg/mL (≈ 100 µM)
24.5 nM	3.39 nM	Cc1oc(-c2ccccc2)nc1CCOc1ccc(CC(Nc2ccccc2C(=O)c2cccc(CO)c2)C(=O)O)cc1 (configuration not stated)	solubility [4]: 1340 µg/mL (≈ 2320 µM)
0.912 nM	3.02 nM	CCOC(=O)c1ccccc1NC(Cc1ccc(OCCc2nc(-c3ccccc3)oc2C)cc1)C(=O)O (configuration not stated)	–
562 nM	251 nM	Cc1oc(-c2ccccc2)nc1CCOc1ccc(CC(Nc2ccccc2C(=O)N(C)C)C(=O)O)cc1 (configuration not stated)	–
12 nM	9.77 nM	CN(CCOc1ccc(CC(Nc2ccsc2C(=O)c2ccccc2)C(=O)O)cc1)c1nc2ccccc2o1 (configuration not stated)	–

EC50 [1]	Ki [2]	Compound	also measured
9.33 nM	–	Cc1ccccc1C(=O)c1ccccc1NC(Cc1ccc(OCCN(C)c2nc3ccccc3o2)cc1)C(=O)O (configuration not stated)	–
8.32 nM	2.57 nM	CN(CCOc1ccc(CC(Nc2cscc2C(=O)c2ccccc2)C(=O)O)cc1)c1nc2ccccc2o1 (configuration not stated)	–
2.88 nM	4.07 nM	CN(CCOc1ccc(C[C@H](Nc2ccccc2C(=O)C2CCCCC2)C(=O)O)cc1)c1nc2ccccc2o1	–
–	–	CN(CCOc1ccc(CC(Nc2ccccc2C(=O)c2ccc(-c3ccccc3)cc2)C(=O)O)cc1)c1nc2ccccc2o1 (configuration not stated)	EC50 [10]: 24 nM; Ki [11]: 49 nM
–	–	CN(CCOc1ccc(CC(Nc2ccccc2C(=O)c2cccc(OCc3ccccc3)c2)C(=O)O)cc1)c1nc2ccccc2o1 (configuration not stated)	EC50 [10]: 741 nM; Ki [11]: 53.7 nM
17.4 nM	4.17 nM	Cc1oc(-c2ccccc2)nc1CCOc1ccc(CC(Nc2ccccc2C(=O)c2ccc(CO)cc2)C(=O)O)cc1 (configuration not stated)	solubility [3]: 22 µg/mL (≈ 38.2 µM); solubility [4]: 75 µg/mL (≈ 130 µM)
18.2 nM	6.46 nM	CN(CCOc1ccc(CC(Nc2ccccc2C(=O)C2CCCC2)C(=O)O)cc1)c1nc2ccccc2o1 (configuration not stated)	–
32.4 nM	5.62 nM	COc1ccc(C(=O)c2ccccc2NC(Cc2ccc(OCCN(C)c3nc4ccccc4o3)cc2)C(=O)O)cc1 (configuration not stated)	–
8.51 nM	2.82 nM	Cc1ccc(C(=O)c2ccccc2NC(Cc2ccc(OCCN(C)c3nc4ccccc4o3)cc2)C(=O)O)cc1 (configuration not stated)	–
4900 nM	> 3160 nM	Cc1oc(-c2ccccc2)nc1CCOc1ccc(CC(Nc2ccccc2C(=O)O)C(=O)O)cc1 (configuration not stated)	–
209 nM	813 nM	Cc1oc(-c2ccccc2)nc1CCOc1ccc(CC(Nc2ccccc2C(=O)c2cccc(C(=O)O)c2)C(=O)O)cc1 (configuration not stated)	–
24 nM	5.13 nM	CN(CCOc1ccc(CC(Nc2ccccc2C(=O)c2ccc(C(F)(F)F)cc2)C(=O)O)cc1)c1nc2ccccc2o1 (configuration not stated)	–
16.6 nM	2.69 nM	Cc1cccc(C(=O)c2ccccc2NC(Cc2ccc(OCCN(C)c3nc4ccccc4o3)cc2)C(=O)O)c1 (configuration not stated)	–
–	–	COC(=O)c1ccccc1N[C@@H](Cc1ccc(OCCc2nc(-c3ccccc3)oc2C)cc1)C(=O)O [GW7845]	Reduction (Rattus norvegicus [5]): 67%; solubility [3]: < 2 µg/mL; Reduction (Rattus norvegicus [6]): 82%; solubility [4]: 300 µg/mL (≈ 599 µM); Reduction (Rattus norvegicus [7]): 87%; Reduction (Rattus norvegicus [8]): 40%
> 10000 nM	1550 nM	CN(CCOc1ccc(C[C@@H](Nc2ccccc2C(=O)C2CCCCC2)C(=O)O)cc1)c1nc2ccccc2o1	–
15.1 nM	191 nM	Cc1oc(-c2ccccc2)nc1CCOc1ccc(C[C@@H](Nc2ccccc2C(=O)C2CCCCC2)C(=O)O)cc1	solubility [3]: 2 µg/mL (≈ 3.62 µM); solubility [4]: 52 µg/mL (≈ 94.1 µM)
0.302 nM	2.4 nM	CCCOC(=O)c1ccccc1NC(Cc1ccc(OCCc2nc(-c3ccccc3)oc2C)cc1)C(=O)O (configuration not stated)	–
7590 nM	646 nM	Cc1oc(-c2ccccc2)nc1CCOc1ccc(CC(Nc2ccccc2C(=O)c2ccc(C(=O)O)cc2)C(=O)O)cc1 (configuration not stated)	–
89.1 nM	8.71 nM	CN(CCOc1ccc(CC(Nc2ccc(Cl)cc2C(=O)c2ccccc2)C(=O)O)cc1)c1nc2ccccc2o1 (configuration not stated)	–
7.76 nM	39.8 nM	CN(CCOc1ccc(CC(Nc2ccccc2C(=O)C2CCCCCC2)C(=O)O)cc1)c1nc2ccccc2o1 (configuration not stated)	–
117 nM	2.29 nM	COc1cccc(C(=O)c2ccccc2NC(Cc2ccc(OCCN(C)c3nc4ccccc4o3)cc2)C(=O)O)c1 (configuration not stated)	–
38 nM	23.4 nM	CN(CCOc1ccc(CC(Nc2sccc2C(=O)c2ccccc2)C(=O)O)cc1)c1nc2ccccc2o1 (configuration not stated)	–
4070 nM	42.7 nM	CSc1nc(NC(Cc2ccc(OCCN(C)c3nc4ccccc4o3)cc2)C(=O)O)c(C(=O)c2ccccc2)s1 (configuration not stated)	–

— ChEMBL document CHEMBL1131297, “N-(2-Benzoylphenyl)-L-tyrosine PPARgamma agonists. 3. Structure-activity relationship and optimization of the N-aryl substituent” (J Med Chem, 1998)
